Data from paper PMC9588736 (Cell chemical biology, 2022).
Values belong to the molecule of their own block, whether it stands above or below them.

What was measured:
[1] = system: HEK293T cells; experiment: Quantitative proteomics in HEK293T cells; type: cell-based; settings: human HEK293T cells, 10 hour treatment
[2] = molecular target: KEAP1-BRD4BD2 (Homo sapiens, UniProt O60885+Q14145); experiment: KEAP1-BRD4BD2 dimerization TR-FRET assay; type: biochemical
Summary of the method: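 TR-FRET mix: 200 nM biotinylated human BRD4BD2, 200 nM Alexa Fluor 647-labelled human KEAP1 (residues 321–609, insect-cell expressed, SpyCatcher-labelled) and 2 nM Eu-streptavidin. Buffer was 50 mM Tris pH 8.0, 200 mM NaCl, 0.1% Pluronic F-68, 0.5% BSA and 1 mM TCEP; compound was titrated. After 15 min at room temperature, excitation was 337 nm and the 665/620 nm ratio was read over thirty 200-s cycles. Mean ± SD of ≥3 technical replicates; two independent experiments.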

[3] = molecular target: T1, BRD4 (Homo sapiens, UniProt O60885); experiment: Immunoblot of BRD4 degradation in MM.1S cells; type: cell-based
Summary of the method: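 MM.1S cells were treated with test compound for 16 h (24 h in the initial screen). For rescue, cells were pretreated 2 h with 10 μM KEAP1 inhibitor, 10 μM JQ1 or 1 μM MLN4924. Lysates in RIPA were BCA-normalised, run on 4–12% gels and blotted to PVDF with IRDye secondaries. BRD4 bands were quantified relative to β-actin. Two independent experiments.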

[4] = molecular target: T1, BRD4; experiment: Immunoblot of BRD4 degradation in parental and KEAP1 knockdown OVCAR8 cells; type: cell-based
Summary of the method: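 OVCAR8 cells were grown in DMEM with 10% FBS. KEAP1 knockdown lines came from shRNA lentivirus made in HEK293T, used with polybrene (10 μg/mL) and selected with puromycin (1 μg/mL); knockdown was checked by Western blot. Parental and knockdown cells were treated with test compound for 16 h, then immunoblotted. BRD4 was normalised to β-actin. Two independent experiments.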

[5] = system: MM.1S proteome; experiment: Multiplexed mass spectrometry-based proteomics in MM.1S cells; type: cell-based, human; settings: 200 nM, 6 hours
Summary of the method: (§1)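 TMT-multiplexed LC-MS proteomics. Cells were treated with DMSO (biological triplicate) or test compound (MM.1S: 0.2 μM, 6 h; KPC: 1 μM, 8 h), harvested by centrifugation at 4 °C and lysed in 8 M urea/EPPS pH 8.5. 200 μg protein was reduced, alkylated and precipitated, digested with LysC 12 h at room temperature then trypsin 6 h at 37 °C, TMT-labelled, high-pH fractionated (96→24) and run on an Orbitrap Fusion Lumos.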

[6] = system: BRD4/3/2; experiment: Immunoblot of BRD4/3/2 in MM.1S cells; type: cell-based, human; settings: indicated time points
Summary of the method: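 MM.1S cells were grown in RPMI with 10% FBS at 37 °C and 5% CO2, then given DMSO or test compound for a time course. Cells were lysed in RIPA with protease and phosphatase inhibitors. BCA-equalised protein was run on 4–12% gels and transferred to PVDF. Primary antibodies ran overnight at 4 °C and IRDye secondaries 1 h at room temperature. BRD4/3/2 bands were normalised to β-actin by densitometry. Two independent experiments.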

[7] = system: KPC cells; experiment: Quantitative proteomics in KPC cells; type: cell-based, mouse; settings: 1 μM, 8 hours
Summary of the method: as §1

[8] = molecular target: FAK (Mus musculus, UniProt P34152); experiment: Immunoblot of FAK degradation in KPC cells; type: cell-based
Chain of FAK (Mus musculus, UniProt P34152) (P34152 whole entry): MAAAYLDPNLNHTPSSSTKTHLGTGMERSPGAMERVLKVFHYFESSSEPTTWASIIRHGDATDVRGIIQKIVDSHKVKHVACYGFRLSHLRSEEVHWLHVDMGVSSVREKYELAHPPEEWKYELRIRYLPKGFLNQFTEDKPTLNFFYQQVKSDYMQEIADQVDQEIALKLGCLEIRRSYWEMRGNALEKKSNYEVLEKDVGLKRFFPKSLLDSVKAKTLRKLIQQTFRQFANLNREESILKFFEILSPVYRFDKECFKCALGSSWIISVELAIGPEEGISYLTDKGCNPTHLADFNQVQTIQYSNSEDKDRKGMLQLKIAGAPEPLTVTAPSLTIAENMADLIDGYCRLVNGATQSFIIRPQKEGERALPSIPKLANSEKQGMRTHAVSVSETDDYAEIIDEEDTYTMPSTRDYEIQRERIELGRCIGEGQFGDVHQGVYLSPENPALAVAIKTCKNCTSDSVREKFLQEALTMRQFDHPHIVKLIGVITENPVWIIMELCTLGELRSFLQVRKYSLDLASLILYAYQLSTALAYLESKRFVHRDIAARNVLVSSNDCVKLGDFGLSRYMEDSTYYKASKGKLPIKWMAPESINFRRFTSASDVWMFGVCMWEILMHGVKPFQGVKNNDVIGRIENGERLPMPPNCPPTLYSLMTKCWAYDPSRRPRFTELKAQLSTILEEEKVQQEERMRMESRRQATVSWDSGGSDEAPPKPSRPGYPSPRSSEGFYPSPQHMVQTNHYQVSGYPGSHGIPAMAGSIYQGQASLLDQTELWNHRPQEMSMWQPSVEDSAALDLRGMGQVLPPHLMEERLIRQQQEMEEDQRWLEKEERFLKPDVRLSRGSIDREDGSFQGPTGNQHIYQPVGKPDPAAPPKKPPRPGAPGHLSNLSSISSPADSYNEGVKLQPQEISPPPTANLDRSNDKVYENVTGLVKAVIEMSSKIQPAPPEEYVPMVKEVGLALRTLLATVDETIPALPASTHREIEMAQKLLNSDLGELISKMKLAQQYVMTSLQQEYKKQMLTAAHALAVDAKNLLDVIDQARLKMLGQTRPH
Summary of the method: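 Murine pancreatic KPC cells (RPMI, 10% FBS) were exposed to 500 nM or 1 μM test compound over a time course. RIPA lysates were immunoblotted, with FAK band intensity normalised to β-actin in ImageJ. Blots are representative of two independent experiments.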

[9] = molecular target: FAK (Homo sapiens, UniProt Q05397); experiment: Immunoblot of FAK degradation in PATU-8988T cells; type: cell-based; settings: 0.1–5 μM, 24 h
Chain of FAK (Homo sapiens, UniProt Q05397) (Q05397 whole entry): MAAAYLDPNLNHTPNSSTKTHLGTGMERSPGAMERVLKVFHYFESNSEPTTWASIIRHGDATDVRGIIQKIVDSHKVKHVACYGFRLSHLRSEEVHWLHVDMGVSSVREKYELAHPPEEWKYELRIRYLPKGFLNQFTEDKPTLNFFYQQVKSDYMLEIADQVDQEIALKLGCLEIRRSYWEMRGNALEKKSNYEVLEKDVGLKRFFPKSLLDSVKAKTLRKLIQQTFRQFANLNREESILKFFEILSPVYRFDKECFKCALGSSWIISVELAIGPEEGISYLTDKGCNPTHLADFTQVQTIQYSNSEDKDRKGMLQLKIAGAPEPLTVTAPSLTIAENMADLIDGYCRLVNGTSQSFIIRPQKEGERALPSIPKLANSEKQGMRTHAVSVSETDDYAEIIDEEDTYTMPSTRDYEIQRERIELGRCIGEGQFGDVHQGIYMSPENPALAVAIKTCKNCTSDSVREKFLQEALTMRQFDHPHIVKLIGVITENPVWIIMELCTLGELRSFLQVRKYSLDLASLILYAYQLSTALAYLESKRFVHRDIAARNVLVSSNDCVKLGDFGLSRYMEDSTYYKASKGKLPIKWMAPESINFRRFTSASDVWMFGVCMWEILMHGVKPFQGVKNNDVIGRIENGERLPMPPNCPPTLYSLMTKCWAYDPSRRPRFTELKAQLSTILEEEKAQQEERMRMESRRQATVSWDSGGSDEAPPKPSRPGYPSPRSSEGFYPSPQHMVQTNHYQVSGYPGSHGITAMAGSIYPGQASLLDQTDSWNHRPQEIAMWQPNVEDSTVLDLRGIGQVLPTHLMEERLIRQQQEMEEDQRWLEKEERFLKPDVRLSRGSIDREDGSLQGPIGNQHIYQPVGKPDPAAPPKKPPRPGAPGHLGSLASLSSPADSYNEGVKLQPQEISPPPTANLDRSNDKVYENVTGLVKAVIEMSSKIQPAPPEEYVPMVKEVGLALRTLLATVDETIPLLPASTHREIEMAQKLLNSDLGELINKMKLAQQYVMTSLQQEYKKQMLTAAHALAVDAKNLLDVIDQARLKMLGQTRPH
Summary of the method: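 Human PATU-8988T pancreatic cells (DMEM, 10% FBS) were treated 24 h with test compound at 0.1–5 μM. FAK was assessed by immunoblot of RIPA lysates and normalised to β-actin. Two independent experiments.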

Chain of KEAP1-BRD4BD2 (Q14145 321-609 limits assumed, other chains not shown): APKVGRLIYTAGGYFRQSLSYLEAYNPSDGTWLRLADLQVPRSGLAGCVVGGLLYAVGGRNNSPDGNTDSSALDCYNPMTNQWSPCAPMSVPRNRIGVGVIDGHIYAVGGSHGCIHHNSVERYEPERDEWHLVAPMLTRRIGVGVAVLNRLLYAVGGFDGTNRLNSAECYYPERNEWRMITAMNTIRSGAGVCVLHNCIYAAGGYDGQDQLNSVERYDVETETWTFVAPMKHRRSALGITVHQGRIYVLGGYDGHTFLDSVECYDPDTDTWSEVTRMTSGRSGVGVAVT

Compound: Cc1ccc(C(CC(=O)O)c2cc(OCC(=O)NCCOCCOCCN3CCN(c4ccc(Nc5ncc(Cl)c(Nc6ccccc6S(=O)(=O)C(C)C)n5)cc4)CC3)c3c(c2)nnn3C)cc1CN1CC(C)Oc2ccccc2S1(=O)=O (centres unmarked) [DGY-03–188, 3-(7-(2-((2-(2-(2-(4-(4-((5-chloro-4-((2-(isopropylsulfonyl)phenyl)amino)pyrimidin-2-yl)amino)phenyl)piperazin-1-yl)ethoxy)ethoxy)ethyl)amino)-2-oxoethoxy)-1-methyl-1H-benzo[d][1,2,3]triazol-5-yl)-3-(4-methyl-3-((4-methyl-1,1-dioxido-3,4-dihydro-2H-benzo[b][1,4,5]oxathiazepin-2-yl)methyl)phenyl)propanoic acid]
degradation across the whole proteome [1]: did not induce any degradation across the whole proteome

concentration at which KEAP1-BRD4BD2 dimerization is promoted [2]: approximately 100 nM | BRD4 degradation, enantiomers compared ([3]; MM1.S cells, 24-hour treatment at 1 μM): induced stronger degradation of BRD4 | BRD4 degradation after pre-treatment with MLN4924 ([3]; MM.1S cells, 1 μM MLN4924 2 h prior, then 16 hrs): BRD4 degradation was blocked | BRD4 degradation after pre-treatment with excess (+)-JQ1 or KI-696 ([3]; MM.1S cells, 10 μM JQ1 or 10 μM KEAP1 inhibitor 2 h prior, then 16 hrs): abolished | effect on BRD4 abundance ([4]; KEAP1 knockdown (KEAP1^KD) OVCAR8 cells, 16 h): no effect on BRD4 abundance | BRD4 degradation ([4]; OVCAR8 cells, 1 μM): induces degradation of BRD4 | concentration of maximal BRD4 degradation ([4]; parental OVCAR8 cells, 16 hours): 1 µM
Compound: COc1cc([C@@H](CC(=O)O)c2ccc(C)c(CN3C[C@@H](C)Oc4cc(CCCCCCNC(=O)C[C@@H]5N=C(c6ccc(Cl)cc6)c6c(sc(C)c6C)-n6c(C)nnc65)ccc4S3(=O)=O)c2)cc2nnn(C)c12 [DGY-06–177-pk2, (S)-3-(3-(((R)-7-(6-(2-((S)-4-(4-chlorophenyl)-2,3,9-trimethyl-6H-thieno[3,2-f][1,2,4]triazolo[4,3-a][1,4]diazepin-6-yl)acetamido)hexyl)-4-methyl-1,1-dioxido-3,4-dihydro-2H-benzo[b][1,4,5]oxathiazepin-2-yl)methyl)-4-methylphenyl)-3-(7-methoxy-1-methyl-1H-benzo[d][1,2,3]triazol-5-yl)propanoic acid]
selectivity of degradation across the proteome [5]: BRD4 as the only significantly downregulated protein | degradation of BRD4 versus BRD2 and BRD3 by immunoblotting [6]: preferentially induces BRD4 degradation while largely sparing BRD2&3

time of maximal FAK degradation ([8]; 500 nM): 24 h | time of maximal FAK degradation ([8]; 1 μM): 8 h | FAK degradation [9]: did not observe degradation of FAK
Compound: COc1cc([C@@H](CC(=O)O)c2ccc(C)c(CN3C[C@@H](C)Oc4cc(CCCN5CCN(c6ccc(Nc7ncc(Cl)c(Nc8ccccc8S(=O)(=O)C(C)C)n7)cc6)CC5)ccc4S3(=O)=O)c2)cc2nnn(C)c12 [NJH-04–098, (S)-3-(3-(((R)-7-(3-(4-(4-((5-chloro-4-((2-(isopropylsulfonyl)phenyl)amino)pyrimidin-2-yl)amino)phenyl)piperazin-1-yl)propyl)-4-methyl-1,1-dioxido-3,4-dihydro-2H-benzo[b][1,4,5]oxathiazepin-2-yl)methyl)-4-methylphenyl)-3-(7-methoxy-1-methyl-1H-benzo[d][1,2,3]triazol-5-yl)propanoic acid]
proteins downregulated across the proteome [7]: only FAK (PTK2) was significantly downregulated across the proteome
